Source: PubChem (Johns Hopkins Ion Channel Center)
TRPC4 PAM = TRPC4 (mouse) allosteric potentiation; B-score at 10 µM; AID 2227; 310,000 compounds, 0.42% hits; Q9QUQ5; HEK293 TRPC4beta/mu-opioid, DAMGO EC20, Fluo-4 Ca2+ flux; hits give high values;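 active = B-score of calcium response area above 5 SD of library B-scores, with initial fluorescence ratio within 5 SD of library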;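 also: B-score of integrated fluorescence ratio over time as area under calcium response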
TRPC4 agonist = activators of mouse TRPC4 channel; Q9QUQ5; HEK293 TRPC4beta/mu-opioid, Fluo4 calcium fluorescence; hits give high values; B-score at 10 µM; 310,000 compounds, 0.49% hits; AID 2237;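 active = B-score above 5 SD of library B-scores, and initial fluorescence ratio not above library mean plus 5 SD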;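 also: positive B-score marks a calcium rise read as TRPC4 activation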
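system = HEK293 cells stably co-expressing mouse TRPC4beta and mu-opioid receptor | schedule = Fluo4 dye loading 45 min at room temperature, 110 s recording | measure = B-scored integrated calcium fluorescence ratio | signal = Fluo4 calcium-sensitive dye fluorescence, kinetic, 1 Hz baseline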
TRPC4 inh = blocks the mouse TRPC4 cation channel; HEK293 TRPC4beta/mu-opioid, DAMGO-evoked Fluo4 calcium flux; hits give low values; B-score at 10 µM; 300,000 compounds, 0.39% hits; AID 2247;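 active = B-score over 3 SD under the library average, no early fluorescence shift, positive overall ratio signal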
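Assay system: TRPC4beta/mu-opioid receptor HEK293 cell line; compound dosing: single concentration per test compound; detection: Fluo4 Ca2+ flux fluorescence; evaluation: per-well B score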
TRPC6 activator = activates the mouse TRPC6 cation channel; Q61143; HEK293-TRPC6 membrane potential dye fluorescence; hits give high values; B-score at 10 µM; 310,000 compounds, 0.13% hits; AID 2550;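 active = B-score of the integrated fluorescence ratio above library mean plus 3 SD, and starting fluorescence ratio within library mean plus 5 SD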;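 also: higher score means more depolarization so channel activation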
Target sequence (Q61143 whole entry, looked up): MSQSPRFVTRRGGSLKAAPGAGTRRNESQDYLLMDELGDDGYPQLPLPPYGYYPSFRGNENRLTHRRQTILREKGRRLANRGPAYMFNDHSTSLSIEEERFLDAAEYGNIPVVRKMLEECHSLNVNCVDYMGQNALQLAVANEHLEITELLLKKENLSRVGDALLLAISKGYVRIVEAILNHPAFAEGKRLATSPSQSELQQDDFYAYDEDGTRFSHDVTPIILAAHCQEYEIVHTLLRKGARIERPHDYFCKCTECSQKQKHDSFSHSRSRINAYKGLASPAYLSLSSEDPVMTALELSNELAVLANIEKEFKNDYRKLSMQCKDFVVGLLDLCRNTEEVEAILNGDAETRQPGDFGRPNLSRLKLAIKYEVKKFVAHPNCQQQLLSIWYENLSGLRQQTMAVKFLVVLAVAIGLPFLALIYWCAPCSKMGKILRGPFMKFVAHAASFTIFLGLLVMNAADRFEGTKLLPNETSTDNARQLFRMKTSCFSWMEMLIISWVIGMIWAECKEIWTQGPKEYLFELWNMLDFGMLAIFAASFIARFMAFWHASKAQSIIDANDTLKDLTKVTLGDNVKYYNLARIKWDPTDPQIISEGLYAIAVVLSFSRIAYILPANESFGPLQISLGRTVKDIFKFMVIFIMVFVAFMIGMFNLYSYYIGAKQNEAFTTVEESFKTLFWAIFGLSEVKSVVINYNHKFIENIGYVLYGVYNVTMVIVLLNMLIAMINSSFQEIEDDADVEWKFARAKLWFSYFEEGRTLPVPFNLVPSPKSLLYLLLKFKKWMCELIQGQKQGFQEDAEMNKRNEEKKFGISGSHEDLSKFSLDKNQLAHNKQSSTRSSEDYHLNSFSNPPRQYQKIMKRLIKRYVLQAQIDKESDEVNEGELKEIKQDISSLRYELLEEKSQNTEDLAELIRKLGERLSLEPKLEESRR
TRPC6 inhibitor = inhibitors of mouse TRPC6 channel; Q61143; HEK293-TRPC6, membrane potential dye, ACh-evoked depolarization; hits give low values; B-score at 10 µM; 310,000 compounds, 1.1% hits; AID 2553;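 active = B-score under library mean minus 3 SD, initial fluorescence not abnormally high, positive integrated signal ratio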;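 also: B-score derived from integrated fluorescence ratio over the kinetic read; more negative B-score means stronger inhibition of depolarization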
TRPC4 spec 2 = second check of whether TRPC6 inhibitors also affect mouse TRPC4; shares compounds with TRPC6 inhibitor; HEK293 TRPC4/MOR, membrane potential dye fluorescence; channel activated by saturating DAMGO dose; inhibition, % at 10 µM; 920 compounds, 42% hits;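 active = compounds whose fluorescence signal differed from control wells by over 3 SD, either direction, in both duplicate plates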
TRPC4 spec = selectivity of TRPC6 inhibitors: effect on mouse TRPC4; shares compounds with TRPC6 inhibitor; HEK293 TRPC4/mu-opioid, membrane potential fluorescence; activity change, negative = inhibition, % at 10 µM; 920 compounds, 61% hits; AID 2777;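 active = rise or fall in signal beyond 3 SD of buffer-only wells in both replicate plates, either sign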;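 also: integrated kinetic ratio of fluorescence range over baseline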
HEK293 MPD ctr 2-1 = second check of TRPC6 inhibitor effects in parental HEK293 cells | shares compounds with TRPC6 inhibitor | parental HEK293 membrane potential dye fluorescence; maximal acetylcholine challenge after compound addition | signal change vs control, % at 10 µM | 920 compounds, 31% hits | AID 2779;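 active = membrane potential signal moving either way by over 3 SD of the maximum-effect control, in both duplicate plates, meaning non-specific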
HEK293 MPD ctr-1 = counter-screen for TRPC6 inhibitors: effect in parental HEK293 cells | shares compounds with TRPC6 inhibitor | parental HEK293 membrane potential dye fluorescence | membrane potential signal change, % at 10 µM | 920 compounds, 60% hits | AID 2780;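 active = membrane potential signal shifting up or down by more than 3 SD of buffer-only wells, on both duplicate plates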
HEK293 MPD ctr-2 = checks TRPC6 modulator effects in parental HEK293 cells; membrane potential signal change, % at 10 µM; 2,400 compounds, 51% hits; shares compounds with TRPC6 inhibitor; membrane potential dye fluorescence;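 active = membrane potential signal moves up or down beyond 5 SD from buffer-only wells, on both duplicate plates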
HEK293 MPD ctr 2-2 = second counter-screen for TRPC6 modulators: effect in parental HEK293 cells; shares compounds with TRPC6 inhibitor; inhibition, % at 10 µM; 2,400 compounds, 14% hits; membrane potential dye fluorescence; after compound, maximal acetylcholine stimulation; AID 488926;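 active = membrane potential signal drops by more than 5 SD from the mean control signal, in both duplicate plates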;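 also: plate controls were acetylcholine ECmax control wells for no effect and buffer only wells for full effect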
TRPC4/MOR mod = mouse TRPC4 off-target activity of TRPC6 modulators. shares compounds with TRPC6 inhibitor. HEK293 TRPC4/mu-opioid, membrane potential fluorescence. percent change from control (negative = decrease, positive = increase), % at 10 µM. 2,400 compounds, 69% hits;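 active = membrane potential signal moved up or down beyond 5 SD of buffer control wells, in both duplicate plates, actives on both sides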;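 also: plate controls were assay buffer wells for no effect and DAMGO maximal-effect wells for full effect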
TRPC4/MOR inh 2 = second selectivity test of TRPC6 modulators against mouse TRPC4. shares compounds with TRPC6 inhibitor. HEK293 TRPC4/mu-opioid, membrane potential dye fluorescence; stimulated with maximal-effect DAMGO. inhibition, % at 10 µM. 2,400 compounds, 55% hits. AID 488928;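 active = drop in membrane potential signal beyond 5 SD of the control wells in both duplicate plates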;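 also: TRPC4 counter screen for TRPC6 hits run under conditions tuned for TRPC6 not TRPC4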
TRPC6 inh conf = confirmation of mouse TRPC6 inhibitors | AID 488960 | 3,300 compounds, 43% hits | HEK293-TRPC6, membrane potential dye, ACh-evoked depolarization | shares compounds with TRPC6 inhibitor | inhibition, % at 10 µM;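 active = fluorescence ratio falls more than 5 SD below the full-stimulation control mean, in both duplicate runs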;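 also: integrated fluorescence ratio of peak minus minimum over baseline after agonist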
TRPC6 act confirm = confirmation of mouse TRPC6 activators. shares compounds with TRPC6 inhibitor. HEK293-TRPC6 membrane potential dye fluorescence, FDSS. activation, % at 10 µM. 2,800 compounds, 11% hits;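 active = ratio signal rise beyond 5 SD above unstimulated control wells' mean, seen in both duplicate runs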;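 also: plate controls were buffer EC0 wells for no effect and acetylcholine ECmax response for full effect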
* marks the source's active call; other numbers are inactive results; i = inactive; . = not tested or not shown; + = active, no number; ! = a repeat was not active. The list is not random: actives were taken first. Their share in the collection is about 2.3%.

SMILES	TRPC4 PAM	TRPC4 agonist	TRPC4 inh	TRPC6 activator	TRPC6 inhibitor	HEK293 MPD ctr-2	HEK293 MPD ctr 2-2	TRPC4/MOR mod	TRPC4/MOR inh 2	TRPC6 inh conf	TRPC6 act confirm	others
Cc1cc(OCCN2CCC(Cc3ccccc3)CC2)ccc1[N+](=O)[O-]	i	i	i	i	-8.22*	.	.	.	.	i	i	TRPC4 spec 2=54.0%*;TRPC4 spec=i;HEK293 MPD ctr 2-1=i;HEK293 MPD ctr-1=i
CCCCC1(C)OC(=O)C(=Cc2ccc(N(CC)CC)cc2)C(=O)O1 (stereo not given)	i	i	i	35.7*	i	+	i	185.5%*	i	i	368.0%*
O=C(Nc1cccnc1Cl)c1ccc(=O)oc1	i	i	i	i	i	.	.	.	.	.	.
COC(=O)c1ccc(CN2CCC(Oc3cccc(C(=O)N4CCCC4)c3)CC2)cc1	i	i	i	i	i	.	.	.	.	.	.
OCCN1CCN(c2nc(NCc3ccco3)c3ccccc3n2)CC1	i	i	i	i	-6.01*	-228.5%*	i	-38.5%*	57.0%*	i	i
CC(C)(CNC(=O)Cc1ccc(Cl)cc1Cl)N1CCCCC1	i	i	i	i	i	.	.	.	.	.	.
CC[C@H](C)[C@H](NC(=O)OCc1ccccc1)C(=O)Nc1ccc(NC(C)=O)cc1	i	i	i	i	i	.	.	.	.	.	.
CCN(CC)CCC#CC(O)(c1ccccc1)C1CCCCC1 (stereo not given)	i	i	i	i	-7.61*	.	.	.	.	63.5%*	.	TRPC4 spec 2=62.5%*;TRPC4 spec=48.8%*;HEK293 MPD ctr 2-1=i;HEK293 MPD ctr-1=17.2%*
NCCN1C(=O)S/C(=C\c2ccc3c(c2)OCO3)C1=O	i	i	i	i	-5.42*	i	i	-9.5%*	41.5%*	36.5%*	i
CCOc1ccc(NC(=O)N(CCN(C)C)C(C)c2cccnc2)cc1 (stereo not given)	i	i	i	i	i	.	.	.	.	.	.
CCOc1cc(S(=O)(=O)N2CCCCCC2)ccc1F	i	i	i	i	-6.72*	.	.	.	.	i	i	TRPC4 spec 2=i;TRPC4 spec=i;HEK293 MPD ctr 2-1=i;HEK293 MPD ctr-1=i
CC1=CC(=O)C=C(C)C1=NOS(=O)(=O)c1ccccc1	i	i	i	i	i	.	.	.	.	.	.
COC(=O)C1=NN(C(=O)c2ccc(Cl)cc2)C(O)(c2ccccc2)C1 (stereo not given)	i	59*	i	16.2*	i	321.0%*	i	73.0%*	i	.	190.0%*
O=C(CN1CCN(Cc2ccccc2)CC1)N=Nc1c(O)[nH]c2ccccc12	i	i	i	i	i	.	.	.	.	.	.
CN(C)CCCNc1c2c(nc3ccccc13)CCC2	i	i	i	i	i	.	.	.	.	.	.
Cc1cccc(C(=O)N2CCc3ccccc3C2)c1[N+](=O)[O-]	i	i	i	i	-5.31*	i	i	15.5%*	i	i	i
COc1ccc(NC(=S)N(CCCN2CCC(C)CC2)Cc2cccs2)cc1Cl	i	i	i	i	-5.99*	i	i	i	84.5%*	48.5%*	i
S=C(NCCN1CCOCC1)N1CCN(c2cccc(Cl)c2)CC1	i	i	i	i	i	.	.	.	.	.	.
Cc1ccc2nc3c(cc(C(=O)NCC4CCCO4)c(=N)n3C3CCCC3)c(=O)n2c1 (stereo not given)	i	i	i	i	i	.	.	.	.	.	.
CCOC(=O)c1c(NC(=O)CSC(=S)N2CCOCC2)sc(C)c1C	i	i	i	i	i	.	.	.	.	.	.
COc1cc(-c2c(C#N)c(N)nc3[nH]c(=S)[nH]c(=O)c23)ccc1O	i	i	i	i	i	.	.	.	.	.	.
Cc1ccc(NC(=O)COC(=O)C(NS(=O)(=O)c2ccc(Cl)cc2)C(C)O)cc1 (stereo not given)	i	i	i	i	i	.	.	.	.	.	.
CN(C)C(=O)c1c([N+](=O)[O-])c(C(C)(C)C)nn1C	i	i	i	i	-6.23*	i	i	i	i	i	i
O=C(C[n+]1ccc(Cc2ccccc2)cc1)Nc1ccc([N+](=O)[O-])cc1Cl	i	i	i	i	-7.59*	.	.	.	.	i	i	TRPC4 spec 2=i;TRPC4 spec=-26.8%*;HEK293 MPD ctr 2-1=i;HEK293 MPD ctr-1=-333.5%*
Brc1ccccc1/C=N/Nc1ccc2ccccc2n1	i	i	i	i	-6.2*	i	i	i	56.5%*	i	i
Cc1cc(-n2cccn2)ccc1CN1CCN(CC(C)C)C(CCO)C1 (stereo not given)	i	i	i	i	-8.35*	.	.	.	.	57.5%*	i	TRPC4 spec 2=i;TRPC4 spec=4.3%*;HEK293 MPD ctr 2-1=26.5%*;HEK293 MPD ctr-1=5.6%*
CCOc1cc(C(=S)N2CCC(O)CC2)ccc1OS(=O)(=O)c1ccc(Br)cc1	i	i	i	i	-8.39*	.	.	.	.	i	i	TRPC4 spec 2=i;TRPC4 spec=i;HEK293 MPD ctr 2-1=i;HEK293 MPD ctr-1=i
CCOCCCNc1c2c(nc3cc(-c4ccc(F)cc4)nn13)CCC2	i	i	i	i	i	.	.	.	.	.	.
Cc1cc(NS(=O)(=O)c2ccc(NC(=O)c3ccc(Cl)cc3[N+](=O)[O-])cc2)no1	i	i	i	i	i	.	.	.	.	.	.
